Data from ChEMBL document CHEMBL1154682, “Discovery of novel benzoxazinones as potent and orally active long chain fatty acid elongase 6 inhibitors” (J Med Chem, 2009).

How the values were obtained:
[1] = target: T1, Very long chain fatty acid elongase 6 (Mus musculus, UniProt Q920L5); assay: Inhibition of mouse ELOVL6 expressed in Pichia pastoris using palmitoyl-CoA by long chain fatty acyl-CoA elongation assay
T1 sequence (Q920L5 whole entry): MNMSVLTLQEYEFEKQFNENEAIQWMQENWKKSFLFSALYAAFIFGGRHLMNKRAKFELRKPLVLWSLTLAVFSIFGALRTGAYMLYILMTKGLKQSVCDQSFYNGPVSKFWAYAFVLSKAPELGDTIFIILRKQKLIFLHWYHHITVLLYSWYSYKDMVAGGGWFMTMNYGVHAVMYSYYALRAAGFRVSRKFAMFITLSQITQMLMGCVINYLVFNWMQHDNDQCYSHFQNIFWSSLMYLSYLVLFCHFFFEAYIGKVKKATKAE
Outline: (§1)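 Microsomes (3 μg) from Pichia pastoris SMD1168 expressing FLAG-tagged human or mouse ELOVL6 were incubated 1 h at 37 °C in 100 mM potassium phosphate pH 6.5 with 40 μM palmitoyl-CoA, 20 μM malonyl-CoA plus [14C]-malonyl-CoA, 500 μM NADPH, 200 μM BSA and 1 μM rotenone. DMSO was 1.0% final. After HCl hydrolysis, filter-retained 14C was counted. IC50 came from nonlinear regression on % of control.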

[2] = target: T1, Very long chain fatty acid elongase 6; assay: Inhibition of ELOVL6 in mouse H2.35 cells assessed as elongation index; assay type: cell-based
Outline: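 Subconfluent mouse hepatoma H2.35 cells were kept at 33 °C in DMEM with 200 nM dexamethasone and 4% FBS. Lipids were hydrolysed in NaOH at 70 °C, and fatty acids extracted and quantified by radio-HPLC. Elongation index = (C18:0 + C18:1) / (C16:0 + C16:1).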

[3] = target: T2, Very long chain fatty acid elongase 6 (Homo sapiens, UniProt Q9H5J4); assay: Inhibition of human ELOVL6 expressed in Pichia pastoris using palmitoyl-CoA by long chain fatty acyl-CoA elongation assay; outline: as §1
T2 sequence (Q9H5J4 whole entry): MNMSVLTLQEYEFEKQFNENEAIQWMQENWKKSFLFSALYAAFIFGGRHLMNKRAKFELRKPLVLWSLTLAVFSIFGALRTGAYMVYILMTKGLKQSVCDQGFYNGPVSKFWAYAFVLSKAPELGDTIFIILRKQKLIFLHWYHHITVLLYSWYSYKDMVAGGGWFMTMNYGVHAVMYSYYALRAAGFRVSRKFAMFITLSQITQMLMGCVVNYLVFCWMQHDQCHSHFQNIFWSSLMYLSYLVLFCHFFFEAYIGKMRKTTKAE

[4] = Unbound fraction in C57BL/6N mouse plasma; assay type: ADME, cell-free
Outline: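 Equilibrium dialysis was run with C57BL/6N mouse plasma adjusted to pH 7.4 and spiked with 1 μM compound, dialysed against PBS for 6 h at 37 °C. Both sides were analysed by LC-MS/MS. Unbound fraction = Cf/Cp × 100. Mean of n = 3.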

| IC50 [1] [nM] | IC50 [2] [nM] | IC50 [3] [nM] | fraction unbound [4] | SMILES |
| --- | --- | --- | --- | --- |
| 20 | 50 |  |  | O=C1Nc2ccc(-c3cn[nH]c3)cc2C(CNC(=O)c2ccc(F)cc2)(C(F)(F)F)O1 (single isomer, unassigned; (+)) |
|  |  | > 10000 |  | CS(=O)(=O)c1ccc(C(=O)NCC2(C(F)(F)F)OC(=O)Nc3ccc(Cl)cc32)cc1 (centres undefined) |
|  |  | > 10000 |  | O=C(Nc1ccc(F)cc1)OCC1(c2ccccc2)OC(=O)Nc2ccc(Cl)cc21 (centres undefined) |
|  |  | 1410 |  | O=C(Nc1ccc(F)cc1)OCC1(C2CC2)OC(=O)Nc2ccc(Cl)cc21 (centres undefined) |
| 31 | 377 |  | 0.005 | O=C(NCC1(C(F)(F)F)OC(=O)Nc2ccc(Cl)cc21)Nc1ccc(F)cc1 (single isomer, unassigned; (-)) |
|  |  | 1360 |  | CC1(COC(=O)Nc2ccc(F)cc2)OC(=O)Nc2ccc(Cl)cc21 (centres undefined) |
